Measurements as given in ChEMBL document CHEMBL3785029, “Synthesis and Characterization of Fatty Acid Conjugates of Niacin and Salicylic Acid” (J Med Chem, 2016).
The source made the active and inactive calls. No cut-off for these calls is given here.

Legend:
[1] = target: T1, Sterol regulatory element-binding protein 2 (Homo sapiens) (UniProt Q12772); experiment: Inhibition of SREBP2 maturation in human HepG2 cells at 25 uM after overnight incubation by immunoblot analysis in the presence of atorvastatin; type: cell-based
T1 sequence (whole entry): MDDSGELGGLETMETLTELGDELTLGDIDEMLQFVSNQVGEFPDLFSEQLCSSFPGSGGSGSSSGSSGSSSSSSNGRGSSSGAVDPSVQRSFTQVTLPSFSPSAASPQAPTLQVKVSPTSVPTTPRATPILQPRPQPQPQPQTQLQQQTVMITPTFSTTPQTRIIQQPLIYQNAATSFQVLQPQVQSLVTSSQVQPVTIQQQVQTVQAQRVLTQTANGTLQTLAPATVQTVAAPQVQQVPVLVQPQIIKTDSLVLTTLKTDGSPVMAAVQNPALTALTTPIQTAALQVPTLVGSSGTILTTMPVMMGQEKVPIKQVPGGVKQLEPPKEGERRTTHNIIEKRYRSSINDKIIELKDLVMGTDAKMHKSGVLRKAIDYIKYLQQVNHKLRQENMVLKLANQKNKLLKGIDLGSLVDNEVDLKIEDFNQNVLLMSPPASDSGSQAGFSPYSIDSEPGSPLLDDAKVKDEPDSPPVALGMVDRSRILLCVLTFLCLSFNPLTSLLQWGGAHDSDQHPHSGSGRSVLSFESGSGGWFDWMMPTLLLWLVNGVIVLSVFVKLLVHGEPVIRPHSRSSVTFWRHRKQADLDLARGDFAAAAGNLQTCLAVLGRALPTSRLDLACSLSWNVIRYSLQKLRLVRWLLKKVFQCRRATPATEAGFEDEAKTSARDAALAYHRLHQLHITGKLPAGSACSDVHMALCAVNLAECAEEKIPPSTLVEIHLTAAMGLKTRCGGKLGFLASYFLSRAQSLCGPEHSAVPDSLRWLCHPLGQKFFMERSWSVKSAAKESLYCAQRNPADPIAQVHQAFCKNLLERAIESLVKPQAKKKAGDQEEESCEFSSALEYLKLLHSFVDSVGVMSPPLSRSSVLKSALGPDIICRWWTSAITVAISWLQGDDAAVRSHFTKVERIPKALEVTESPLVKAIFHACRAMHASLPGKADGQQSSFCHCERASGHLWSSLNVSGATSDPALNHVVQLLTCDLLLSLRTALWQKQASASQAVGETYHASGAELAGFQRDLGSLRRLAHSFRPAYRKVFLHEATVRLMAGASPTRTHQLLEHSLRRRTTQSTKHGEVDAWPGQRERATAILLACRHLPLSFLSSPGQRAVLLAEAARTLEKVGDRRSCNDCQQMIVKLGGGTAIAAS
Procedure, shortened: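 Human HepG2 cells incubated with compound (25 and 50 µM), alone or together with 10 µM atorvastatin; mature SREBP-2 protein level assessed.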

[2] = system: Plasma; experiment: Drug metabolism in Sprague-Dawley rat plasma assessed as niacin formation at 300 mg/kg, qd administered through oral gavage for 7 days measured 2 hrs post last dose by LC/MS/MS analysis; type: ADME, organism-based; settings: in vivo, BLD = below limit of detection
[3] = AUClast in Sprague-Dawley rat at 100 mg/kg, po administered as single dose measured up to 6 hrs post dose by LC/MS/MS analysis; type: ADME, organism-based; design: dose 100 mg/kg, time < 6 hr, route oral; settings: in vivo
Procedure, shortened: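 Single oral dose to Sprague Dawley rats; plasma collected at 0.25, 0.5, 1, 2, 4 and 6 hr; analytes in plasma quantified by LC/MS/MS.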

[4] = system: Liver; experiment: Drug metabolism in Sprague-Dawley rat liver assessed as linker EPA metabolite (5Z,8Z,11Z,14Z,17Z)-N-(2-aminoethyl)icosa-5,8,11,14,17-pentaenamide formation at 300 mg/kg, qd administered through oral gavage for 7 days measured 2 hrs post last dose by LC/MS/MS analysis; type: ADME, organism-based; settings: in vivo
[5] = system: Intestine; experiment: Drug metabolism in Sprague-Dawley rat intestine assessed as linker EPA metabolite (5Z,8Z,11Z,14Z,17Z)-N-(2-aminoethyl)icosa-5,8,11,14,17-pentaenamide formation at 300 mg/kg, qd administered through oral gavage for 7 days measured 2 hrs post last dose by LC/MS/MS analysis; type: ADME, organism-based; settings: in vivo
[6] = system: Plasma; experiment: Metabolic stability in rat plasma at 5 uM up to 2 hrs by LC-MS-MS analysis; type: ADME, cell-free
Procedure, shortened: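 Plasma from each species diluted to 50% with 0.05 M PBS pH 7.4 and prewarmed to 37 °C; compound added at 5 µM final (from DMSO stock diluted in MeOH); triplicate incubations at 37 °C, sampled at 0, 30, 60, 120 min, quenched with acetonitrile containing internal standard, centrifuged, analysed by LC/MS/MS.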

[7] = system: Plasma; experiment: Drug metabolism in Sprague-Dawley rat plasma assessed as nicotinuric acid formation at 300 mg/kg, qd administered through oral gavage for 7 days measured 2 hrs post last dose by LC/MS/MS analysis; type: ADME, organism-based; settings: in vivo
[8] = AUClast in Sprague-Dawley rat at 300 mg/kg, po measured up to 24 hrs post dose; type: ADME, organism-based; design: dose 300 mg/kg, time < 24 hr, route oral; settings: in vivo
Procedure, shortened: (§1)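 Single oral dose of 300 mg/kg to Sprague Dawley rats. Plasma collected at 0, 0.5, 1, 2, 4, 8 and 24 hr. Analytes were the parent, the salicylate-linker and linker-DHA metabolites, salicylic acid and salicyluric acid; Cmax and AUClast derived.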

[9] = system: Plasma; experiment: Drug metabolism in Sprague-Dawley rat plasma assessed as N-(2-aminoethyl)-2-hydroxy-benzamide formation at 300 mg/kg, po measured up to 24 hrs post dose; type: ADME, organism-based; settings: in vivo; procedure, shortened: as §1
[10] = system: Liver; experiment: Drug metabolism in Sprague-Dawley rat liver assessed as salicyluric acid formation at 300 mg/kg, po administered for 14 days followed by 7 day washout cycle measured on day 21; type: ADME, organism-based; settings: in vivo
[11] = Drug metabolism in Sprague-Dawley rat epididymal fat assessed as salicyluric acid formation at 300 mg/kg, po administered for 7 days measured 4 hrs post dose on day 7; type: ADME, organism-based, Epididymal fat pad; settings: in vivo
Procedure, shortened: (§2)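 Male Sprague Dawley rats, groups of 4, dosed orally at 300 mg/kg once daily for 14 days. Animals killed on days 1, 3, 7 and 14, with plasma, brain, epididymal fat, liver and muscle taken 4 hr after dosing. Parent, salicylic acid and salicyluric acid were measured.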

[12] = system: Muscle tissue; experiment: Drug uptake in Sprague-Dawley rat muscle at 300 mg/kg, po administered for 14 days followed by 7 day washout cycle measured on day 21; type: ADME, organism-based; settings: in vivo
[13] = system: Plasma; experiment: Drug metabolism in Sprague-Dawley rat plasma assessed as salicyluric acid formation at 300 mg/kg, po administered for 14 days followed by 7 day washout cycle measured on day 21; type: ADME, organism-based; settings: in vivo
[14] = system: Plasma; experiment: Drug metabolism in Sprague-Dawley rat plasma assessed as salicyluric acid formation at 300 mg/kg, po administered for 7 days measured 4 hrs post dose on day 7; type: ADME, organism-based; settings: in vivo; procedure, shortened: as §2
[15] = system: Plasma; experiment: Drug metabolism in Sprague-Dawley rat plasma assessed as (4Z,7Z,10Z,13Z,16Z,19Z)-N-(2-aminoethyl)docosa-4,7,10,13,16,19-hexaenamide formation at 300 mg/kg, po measured up to 24 hrs post dose; settings: in vivo
[16] = system: Rattus norvegicus; experiment: Cmax in Sprague-Dawley rat assessed as salicyluric acid at 300 mg/kg, po measured up to 24 hrs post dose; type: ADME, organism-based; design: dose 300 mg/kg, route oral; settings: in vivo; procedure, shortened: as §1
[17] = system: Plasma; experiment: Drug uptake in Sprague-Dawley rat plasma at 300 mg/kg, po administered for 14 days followed by 7 day washout cycle measured on day 21; type: ADME, organism-based; settings: in vivo

Compound	inhibition [1]	Drug metabolism [2]	AUC(0-t) at 6 h [3] [ng·h/mL]	Drug metabolism [4] [ng/g]	Drug metabolism [5] [ng/g]	Stability [6]	Drug metabolism [7] [ng/mL]	AUC(0-t) at 24 h [8] [ng·h/mL]	Drug metabolism [9]	Drug metabolism [10]	Drug metabolism [11] [ng/g]	Drug uptake [12]	Drug metabolism [13]	Drug metabolism [14] [ng/mL]	Drug metabolism [15]	Cmax [16] [ng/mL]	Drug uptake [17]
CC/C=C\C/C=C\C/C=C\C/C=C\C/C=C\CCCC(=O)NCCNC(=O)c1cccnc1	Active	BLD	172	8.7	74	Stable	3220	–	–	–	–	–	–	–	–	–	–
CC/C=C\C/C=C\C/C=C\C/C=C\C/C=C\C/C=C\CCC(=O)NCCNC(=O)c1ccccc1O [EDASALONEXENT]	–	–	–	–	–	–	–	1940	metabolite_detected	metabolite_notdetected	203.71	Not Active	metabolite_notdetected	764.41	metabolite_notdetected	563	Not Active
